Results taken from ChEMBL document CHEMBL4732101, “Novel quinolone-based potent and selective HDAC6 inhibitors: Synthesis, molecular modeling studies and biological investigation” (Eur J Med Chem, 2021).
pIC50: −log10 of the molar value. Calls of active or inactive are those of the source. The rule behind the calls is not given here.

Columns and labels:
[1] = target: T1, Protein deacetylase HDAC6 (Homo sapiens) (UniProt Q9UBN7); test: Inhibition of HDAC6 in human HCT-116 cells assessed as increase in alpha-tubulin acetylation at 10 uM measured after 12 to 24 hrs by Western blot analysis relative to control; assay type: cell-based; conditions: time 12-24 hrs
T1 sequence (whole entry): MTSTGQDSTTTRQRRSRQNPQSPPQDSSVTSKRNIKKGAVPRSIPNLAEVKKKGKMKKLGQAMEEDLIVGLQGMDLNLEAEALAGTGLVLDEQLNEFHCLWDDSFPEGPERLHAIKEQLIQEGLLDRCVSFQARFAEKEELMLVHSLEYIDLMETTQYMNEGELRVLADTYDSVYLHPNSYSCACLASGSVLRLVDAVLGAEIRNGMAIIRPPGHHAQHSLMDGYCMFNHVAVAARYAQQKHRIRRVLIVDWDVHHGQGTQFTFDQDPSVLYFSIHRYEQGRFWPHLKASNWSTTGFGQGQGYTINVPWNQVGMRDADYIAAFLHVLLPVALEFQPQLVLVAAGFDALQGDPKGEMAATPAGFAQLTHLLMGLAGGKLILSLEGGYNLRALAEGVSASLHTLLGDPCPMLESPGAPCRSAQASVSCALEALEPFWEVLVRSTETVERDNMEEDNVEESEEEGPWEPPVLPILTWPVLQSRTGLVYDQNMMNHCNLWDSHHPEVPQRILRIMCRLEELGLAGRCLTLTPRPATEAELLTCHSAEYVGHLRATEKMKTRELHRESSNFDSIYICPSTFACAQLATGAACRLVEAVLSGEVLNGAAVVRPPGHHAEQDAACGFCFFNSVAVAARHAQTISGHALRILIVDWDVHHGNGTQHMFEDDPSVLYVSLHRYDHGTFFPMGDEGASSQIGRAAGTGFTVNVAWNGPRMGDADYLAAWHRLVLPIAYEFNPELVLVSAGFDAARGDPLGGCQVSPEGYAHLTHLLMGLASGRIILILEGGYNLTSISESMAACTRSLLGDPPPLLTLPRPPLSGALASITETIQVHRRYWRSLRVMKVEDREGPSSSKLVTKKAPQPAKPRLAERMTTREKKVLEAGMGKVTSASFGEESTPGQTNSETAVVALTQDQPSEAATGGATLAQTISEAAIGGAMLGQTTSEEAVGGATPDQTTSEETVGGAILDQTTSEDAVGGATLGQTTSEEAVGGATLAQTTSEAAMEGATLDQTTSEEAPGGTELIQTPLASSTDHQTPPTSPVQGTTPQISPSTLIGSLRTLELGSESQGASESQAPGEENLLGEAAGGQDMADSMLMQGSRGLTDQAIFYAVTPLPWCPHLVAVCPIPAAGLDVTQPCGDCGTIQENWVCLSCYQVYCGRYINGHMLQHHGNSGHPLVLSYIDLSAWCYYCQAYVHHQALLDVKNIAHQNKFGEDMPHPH
Summary of the method: (§1)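 HCT-116 or U937 cells treated at 10 µM for 12 and 24 h. […] Western blot used 40 µg total protein or 5 µg acid-extracted histone. Blots probed for cleaved PARP, acetylated tubulin, H3K9/14ac and Hsp90(AcLys294), normalized to GAPDH or H4. Compared with control cells by one-way ANOVA and Dunnett's test.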

[2] = Mutagenicity in Salmonella typhimurium TA98 at 5 to 230 uM measured after 90 mins in presence of rat liver S9 fraction by Ames test; assay type: toxicity, subcellular; conditions: salmonella enterica subsp. enterica serovar typhimurium, s9, 1.5 h, dose 5-230 µM
HCT-116 [3] = test: Cytotoxicity against human HCT-116 cells assessed as reduction in cell viability measured after 24 hrs by MTT assay; assay type: functional, cell-based; conditions: HCT-116, 24 h
Summary of the method: (§2)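 HCT-116 cells grown in DMEM with 10% FBS, 2 mM L-glutamine and antibiotics. 2.5×10^4 cells/well treated in triplicate at 50, 25, 10, 5 and 1 µM for 12, 24 or 48 h. Then MTT 0.5 mg/ml for 3 h, supernatant removed, formazan dissolved in isopropanol, absorbance read at 570 nm. IC50 derived from the concentration series.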

[4] = Solubility of compound in pH 3 buffer at 250 uM measured after 24 hrs by HPLC/UV/DAD method; assay type: physicochemical; conditions: pH 3, 24 h
Summary of the method: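 10 mM DMSO stock diluted to 250 µM (2.5% DMSO) in 50 mM acetic acid, pH 3.0, and shaken 24 h at 25 °C. For solubility, samples filtered, diluted 1:2, quantified by HPLC-UV at 254 nm against a standard. For stability, percent remaining taken as the 24 h peak area over the T0 peak area. Triplicate analyses averaged.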

[5] = target: T1, Protein deacetylase HDAC6 (Homo sapiens); test: Inhibition of HDAC6 in human U-937 cells assessed as increase in Hsp90(AcLys294) acetylation at 10 uM measured after 12 to 24 hrs by Western blot analysis; assay type: cell-based; conditions: time 12-24 hrs; summary of the method: as §1
U-937 [6] = test: Cytotoxicity against human U-937 cells assessed as reduction in cell proliferation at 50 uM measured after 48 hrs by MTT assay relative to control; assay type: functional; parameters: scale not given: the % may be the effect or the level left
Summary of the method: (§3)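 U937 cells grown in RPMI-1640 with 10% FBS, 2 mM L-glutamine and penicillin-streptomycin. 2.5×10^4 cells/well treated in triplicate at 50, 25, 10, 5 and 1 µM for 12, 24 or 48 h. MTT 0.5 mg/ml added for 3 h, plate centrifuged 5 min at 1200 rpm, crystals dissolved in isopropanol, A570 read. IC50 derived from the concentration series.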

U-937 [7] = test: Induction of apoptosis in human U-937 cells assessed as increase in PARP cleavage at 10 uM measured after 24 hrs by Western blot analysis; assay type: functional, cell-based; summary of the method: as §1
HCT-116 [8] = test: Cytotoxicity against human HCT-116 cells assessed as reduction in cell viability measured after 48 hrs by MTT assay; assay type: functional, cell-based; conditions: HCT-116, 48 h; summary of the method: as §2
U-937 [9] = test: Cytotoxicity against human U-937 cells assessed as reduction in cell viability measured after 48 hrs by MTT assay; assay type: functional, cell-based; conditions: U-937, 48 h; summary of the method: as §3
[10] = Inhibition of HDAC1/2/3/8 in human U-937 cells assessed as increase in H3K9/14 acetylation at 10 uM measured after 12 to 24 hrs by Western blot analysis; assay type: cell-based; conditions: u-937, 10 µM, time 12-24 hrs; summary of the method: as §1
[11] = target: T1, Protein deacetylase HDAC6 (Homo sapiens); test: Inhibition of HDAC6 in human U-937 cells assessed as increase in alpha-tubulin acetylation at 10 uM measured after 12 to 24 hrs by Western blot analysis relative to control; assay type: cell-based; conditions: time 12-24 hrs; summary of the method: as §1

SMILES: CCN(CC)Cc1ccc(Cn2c(=O)c(OCc3ccc(C(=O)NO)cc3)c(-c3cccnc3)c3ccccc32)cc1
- fold change (FC) [1]: > 9
- Activity [2]: Non-Toxic
- pIC50 (HCT-116 [3]): 4.59
- solubility [4]: Soluble
- inhibition [5]: inactive
- Activity (U-937 [6]): 60%
- Activity (U-937 [7]): Active
- pIC50 (HCT-116 [8]): 5.08
- pIC50 (U-937 [9]): 4.34
- inhibition (INH) [10]: Active
- fold change (FC) [11]: > 9
